Reference: ChEMBL document CHEMBL2440094, “Thiazolidinone-peptide hybrids as dengue virus protease inhibitors with antiviral activity in cell culture” (J Med Chem, 2013)
Activity calls are given as the source filed them. The rule behind the calls is not given here.

system: Huh-7; experiment: Cytotoxicity against human HuH7 cells at <50 uM after 48 hrs by firefly reporter assay; type: cell-based; settings: huh-7, 48 h
In short: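 Uninfected Huh-7 cells stably expressing firefly luciferase, seeded 5000/well and incubated overnight at 37 °C. Compound added at 1.56–50 μM, plus 100, 200 and 400 μM, then incubated as for infected cells (further 48 h after the 4 h point). Firefly luminescence read with 70 μM luciferin and 2 mM ATP. Mean of three wells as percent of DMSO control.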

Compound | Activity
CCCC[C@H](NC(=O)[C@H](CCCCN)NC(=O)[C@H](CCCNC(=N)N)NC(=O)c1ccc(/C=C2\SC(=O)NC2=O)cc1)C(N)=O | Non-toxic

system: dengue virus type 2; experiment: Antiviral activity against Dengue virus 2 infected in human Huh-7 cells assessed as inhibition of viral replication after 48 hrs by luciferase reporter gene assay; type: functional, organism-based; settings: Huh-7, 48 h
In short: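 Huh-7 cells seeded 5000/well, incubated overnight at 37 °C, then given compound (1.56–50 μM final, 2-fold series in DMEM with 10% FCS). Dengue 2 renilla luciferase reporter virus (MOI 10) added 4 h later. After 48 h at 37 °C, cells lysed and renilla luminescence read with coelenterazine. At least four wells per concentration, expressed relative to DMSO control. EC50 by nonlinear regression.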

Compound | EC50
CCCC[C@H](NC(=O)[C@H](CCCCN)NC(=O)[C@H](CCCNC(=N)N)NC(=O)c1ccc(/C=C2\SC(=O)N(CCCC)C2=O)cc1)C(N)=O | > 50 µM
CCCC[C@H](NC(=O)[C@H](CCCCN)NC(=O)[C@H](CCCNC(=N)N)NC(=O)c1ccc(/C=C2\SC(=S)N(CCCC)C2=O)cc1)C(N)=O | 35.5 µM
CCCC[C@H](NC(=O)[C@H](CCCCN)NC(=O)[C@H](CCCNC(=N)N)NC(=O)c1ccc(/C=C2\SC(=S)N(C3CCCC3)C2=O)cc1)C(N)=O | 30.3 µM
CCCC[C@H](NC(=O)[C@H](CCCCN)NC(=O)[C@H](CCCNC(=N)N)NC(=O)c1ccc(/C=C2\SC(=O)NC2=O)cc1)C(N)=O | > 50 µM
CCCC[C@H](NC(=O)[C@H](CCCCN)NC(=O)[C@H](CCCNC(=N)N)NC(=O)c1ccc(/C=C2\SC(=O)N(C3CCCC3)C2=O)cc1)C(N)=O | 44.9 µM

system: not listed separately; experiment: Permeability of the compound by PAMPA; type: ADME; settings: read-out: permeability
In short: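 PAMPA with precoated trilayer lipid/oil/lipid membranes, donor wells holding 200 μM compound in PBS pH 7.4 (2% DMSO final), in triplicate. Incubated 5 h at room temperature. Donor and acceptor concentrations determined by UV plate reader or HPLC-UV against calibration curves. Pe and mass retention R calculated.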

Compound | Papp
CCCC[C@H](NC(=O)[C@H](CCCCN)NC(=O)[C@H](CCCNC(=N)N)NC(=O)c1ccc(/C=C2\SC(=O)N(CCCC)C2=O)cc1)C(N)=O | 1.18 ×10⁻⁶ cm/s
CCCC[C@H](NC(=O)[C@H](CCCCN)NC(=O)[C@H](CCCNC(=N)N)NC(=O)c1ccc(/C=C2\SC(=S)N(CCCC)C2=O)cc1)C(N)=O | 1.61 ×10⁻⁶ cm/s
CCCC[C@H](NC(=O)[C@H](CCCCN)NC(=O)[C@H](CCCNC(=N)N)NC(=O)c1ccc(/C=C2\SC(=S)N(C3CCCC3)C2=O)cc1)C(N)=O | 2.31 ×10⁻⁶ cm/s
CCCC[C@H](NC(=O)[C@H](CCCCN)NC(=O)[C@H](CCCNC(=N)N)NC(=O)c1ccc(/C=C2\SC(=O)N(C3CCCC3)C2=O)cc1)C(N)=O | 0.44 ×10⁻⁶ cm/s

system: Dengue virus; experiment: Mixed type inhibition of Dengue virus NS2B-NS3 protease expressed in Escherichia coli BL 21 (DE3) using Abz-Nle-Lys-Arg-Arg-Ser-3-(NO2)Tyr as substrate by Cornish-Bowden plot analysis; settings: not given
In short: (§1)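 DEN2 NS2B–NS3 FRET assay run at inhibitor 0–6 μM (prior-series compounds 5–50 μM) and substrate 50, 100, 150 and 200 μM, in triplicate, with inner-filter correction. Ki from Dixon plots (1/v vs [I]) and Ki′ from Cornish-Bowden plots (S/v vs [I]). Inhibition mode assigned from these plots.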

Compound | inhibition
CCCC[C@H](NC(=O)[C@H](CCCCN)NC(=O)[C@H](CCCNC(=N)N)NC(=O)c1ccc(/C=C2\SC(=O)N(C3CCCC3)C2=O)cc1)C(N)=O | Active

system: Dengue virus; experiment: Competitive inhibition of Dengue virus NS2B-NS3 protease expressed in Escherichia coli BL 21 (DE3) using Abz-Nle-Lys-Arg-Arg-Ser-3-(NO2)Tyr as substrate by Cornish-Bowden plot analysis; settings: not given; in short: as §1

Compound | inhibition
CCCC[C@H](NC(=O)[C@H](CCCCN)NC(=O)[C@H](CCCNC(=N)N)NC(=O)c1ccc(/C=C2\SC(=O)N(CCCC)C2=O)cc1)C(N)=O | Active
CCCC[C@H](NC(=O)[C@H](CCCCN)NC(=O)[C@H](CCCNC(=N)N)NC(=O)c1ccc(/C=C2\SC(=S)N(CCCC)C2=O)cc1)C(N)=O | Active
CCCC[C@H](NC(=O)[C@H](CCCCN)NC(=O)[C@H](CCCNC(=N)N)NC(=O)c1ccc(/C=C2\SC(=S)N(C3CCCC3)C2=O)cc1)C(N)=O | Active

system: not listed separately; experiment: Inhibition of Dengue virus NS2B-NS3 protease expressed in Escherichia coli BL 21 (DE3) using Abz-Nle-Lys-Arg-Arg-Ser-3-(NO2)Tyr as substrate assessed as enzyme-substrate-inhibitor complex by Cornish-Bowden plot analysis; settings: not given; in short: as §1

Compound | Ki
CCCC[C@H](NC(=O)[C@H](CCCCN)NC(=O)[C@H](CCCNC(=N)N)NC(=O)c1ccc(/C=C2\SC(=O)N(CCCC)C2=O)cc1)C(N)=O | > 10 µM
CCCC[C@H](NC(=O)[C@H](CCCCN)NC(=O)[C@H](CCCNC(=N)N)NC(=O)c1ccc(/C=C2\SC(=S)N(CCCC)C2=O)cc1)C(N)=O | > 10 µM
CCCC[C@H](NC(=O)[C@H](CCCCN)NC(=O)[C@H](CCCNC(=N)N)NC(=O)c1ccc(/C=C2\SC(=S)N(C3CCCC3)C2=O)cc1)C(N)=O | > 10 µM
CCCC[C@H](NC(=O)[C@H](CCCCN)NC(=O)[C@H](CCCNC(=N)N)NC(=O)c1ccc(/C=C2\SC(=O)N(C3CCCC3)C2=O)cc1)C(N)=O | 7.9 µM

system: not listed separately; experiment: Inhibition of Dengue virus NS2B-NS3 protease expressed in Escherichia coli BL 21 (DE3) using Abz-Nle-Lys-Arg-Arg-Ser-3-(NO2)Tyr as substrate assessed as enzyme-inhibitor complex by Cornish-Bowden plot analysis; settings: in the assay text read “Dixon plot” for “Cornish-Bowden plot”; in short: as §1

Compound | Ki
CCCC[C@H](NC(=O)[C@H](CCCCN)NC(=O)[C@H](CCCNC(=N)N)NC(=O)c1ccc(/C=C2\SC(=O)N(CCCC)C2=O)cc1)C(N)=O | 3.4 µM
CCCC[C@H](NC(=O)[C@H](CCCCN)NC(=O)[C@H](CCCNC(=N)N)NC(=O)c1ccc(/C=C2\SC(=S)N(CCCC)C2=O)cc1)C(N)=O | 4.7 µM
CCCC[C@H](NC(=O)[C@H](CCCCN)NC(=O)[C@H](CCCNC(=N)N)NC(=O)c1ccc(/C=C2\SC(=S)N(C3CCCC3)C2=O)cc1)C(N)=O | 3.6 µM
CCCC[C@H](NC(=O)[C@H](CCCCN)NC(=O)[C@H](CCCNC(=N)N)NC(=O)c1ccc(/C=C2\SC(=O)N(C3CCCC3)C2=O)cc1)C(N)=O | 1.8 µM

system: not listed separately; experiment: Inhibition of Dengue virus NS2B-NS3 protease expressed in Escherichia coli BL 21 (DE3) using Abz-Nle-Lys-Arg-Arg-Ser-3-(NO2)Tyr as substrate after 15 mins; settings: not given

Compound | IC50
CCCC[C@H](NC(=O)[C@H](CCCCN)NC(=O)[C@H](CCCNC(=N)N)NC(=O)c1ccc(/C=C2\SC(=O)N(CCCC)C2=O)cc1)C(N)=O | 3.5 µM
CCCC[C@H](NC(=O)[C@H](CCCCN)NC(=O)[C@H](CCCNC(=N)N)NC(=O)c1ccc(/C=C2\SC(=S)N(CCCC)C2=O)cc1)C(N)=O | 6.2 µM
CCCC[C@H](NC(=O)[C@H](CCCCN)NC(=O)[C@H](CCCNC(=N)N)NC(=O)c1ccc(/C=C2\SC(=S)N(C3CCCC3)C2=O)cc1)C(N)=O | 6.1 µM
CCCC[C@H](NC(=O)[C@H](CCCCN)NC(=O)[C@H](CCCNC(=N)N)NC(=O)c1ccc(/C=C2\SC(=O)N(C3CCCC3)C2=O)cc1)C(N)=O | 2.5 µM

target: Prothrombin (Homo sapiens) (UniProt P00734); experiment: Inhibition of thrombin (unknown origin) using Boc-Val-Pro-Arg-AMC as substrate at 25 uM after 10 mins by continuous fluorimetric assay; settings: not given
In short: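 Thrombin (10 nM) preincubated 15 min with inhibitor (25 μM final) in 50 mM Tris-HCl pH 7.5, 150 mM NaCl, 0.05% Tween 20. Boc-Val-Pro-Arg-AMC then added to 50 μM (Km 16 μM). Fluorescence (ex 355 nm, em 460 nm) followed for 10 min as slope. Triplicate; percent inhibition versus no-inhibitor control.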

Compound | inhibition
CCCC[C@H](NC(=O)[C@H](CCCCN)NC(=O)[C@H](CCCNC(=N)N)NC(=O)c1ccc(/C=C2\SC(=O)N(CCCC)C2=O)cc1)C(N)=O | 18.4%
CCCC[C@H](NC(=O)[C@H](CCCCN)NC(=O)[C@H](CCCNC(=N)N)NC(=O)c1ccc(/C=C2\SC(=S)N(CCCC)C2=O)cc1)C(N)=O | 11.3%
CCCC[C@H](NC(=O)[C@H](CCCCN)NC(=O)[C@H](CCCNC(=N)N)NC(=O)c1ccc(/C=C2\SC(=S)N(C3CCCC3)C2=O)cc1)C(N)=O | inactive
CCCC[C@H](NC(=O)[C@H](CCCCN)NC(=O)[C@H](CCCNC(=N)N)NC(=O)c1ccc(/C=C2\SC(=O)NC2=O)cc1)C(N)=O | 14.5%
CCCC[C@H](NC(=O)[C@H](CCCCN)NC(=O)[C@H](CCCNC(=N)N)NC(=O)c1ccc(/C=C2\SC(=O)N(C3CCCC3)C2=O)cc1)C(N)=O | 16%

system: West Nile virus; experiment: Inhibition of West Nile virus NS2B-NS3 protease expressed in Escherichia coli BL 21 (DE3) using Abz-Gly-Leu-Lys-Arg-Gly-Gly-3-(NO2)Tyr as substrate at 50 uM after 15 mins; settings: not given

Compound | inhibition
CCCC[C@H](NC(=O)[C@H](CCCCN)NC(=O)[C@H](CCCNC(=N)N)NC(=O)c1ccc(/C=C2\SC(=O)N(CCCC)C2=O)cc1)C(N)=O | 52.4%
CCCC[C@H](NC(=O)[C@H](CCCCN)NC(=O)[C@H](CCCNC(=N)N)NC(=O)c1ccc(/C=C2\SC(=S)N(CCCC)C2=O)cc1)C(N)=O | 64.7%
CCCC[C@H](NC(=O)[C@H](CCCCN)NC(=O)[C@H](CCCNC(=N)N)NC(=O)c1ccc(/C=C2\SC(=S)N(C3CCCC3)C2=O)cc1)C(N)=O | 97.7%
CCCC[C@H](NC(=O)[C@H](CCCCN)NC(=O)[C@H](CCCNC(=N)N)NC(=O)c1ccc(/C=C2\SC(=O)NC2=O)cc1)C(N)=O | 27%
CCCC[C@H](NC(=O)[C@H](CCCCN)NC(=O)[C@H](CCCNC(=N)N)NC(=O)c1ccc(/C=C2\SC(=O)N(C3CCCC3)C2=O)cc1)C(N)=O | 51.8%

system: Dengue virus; experiment: Inhibition of Dengue virus NS2B-NS3 protease expressed in Escherichia coli BL 21 (DE3) using Abz-Nle-Lys-Arg-Arg-Ser-3-(NO2)Tyr as substrate at 50 uM after 15 mins; settings: not given

Compound | inhibition
CCCC[C@H](NC(=O)[C@H](CCCCN)NC(=O)[C@H](CCCNC(=N)N)NC(=O)c1ccc(/C=C2\SC(=O)N(CCCC)C2=O)cc1)C(N)=O | 100%
CCCC[C@H](NC(=O)[C@H](CCCCN)NC(=O)[C@H](CCCNC(=N)N)NC(=O)c1ccc(/C=C2\SC(=S)N(CCCC)C2=O)cc1)C(N)=O | 97.3%
CCCC[C@H](NC(=O)[C@H](CCCCN)NC(=O)[C@H](CCCNC(=N)N)NC(=O)c1ccc(/C=C2\SC(=S)N(C3CCCC3)C2=O)cc1)C(N)=O | 99.8%
CCCC[C@H](NC(=O)[C@H](CCCCN)NC(=O)[C@H](CCCNC(=N)N)NC(=O)c1ccc(/C=C2\SC(=O)NC2=O)cc1)C(N)=O | 84.4%
CCCC[C@H](NC(=O)[C@H](CCCCN)NC(=O)[C@H](CCCNC(=N)N)NC(=O)c1ccc(/C=C2\SC(=O)N(C3CCCC3)C2=O)cc1)C(N)=O | 98.2%
